Test results reported in ChEMBL document CHEMBL3085701, “Optimization of novel indole-2-carboxamide inhibitors of neurotropic alphavirus replication” (J Med Chem, 2013).

Tests used:
[1] = target: MDR1 (ABCB1, P-glycoprotein) (Homo sapiens, UniProt P08183); assay: Inhibition of human MDR1 expressed in MDCK2 cells assessed as increase of rhodamine 123 uptake at 30 uM up to 240 mins relative to control; format: ADME, cell-based, MDCK-II; conditions: MDCK2 cells expressing human MDR1, probe rhodamine 123
MDR1 (ABCB1, P-glycoprotein), sequence (P08183 whole entry): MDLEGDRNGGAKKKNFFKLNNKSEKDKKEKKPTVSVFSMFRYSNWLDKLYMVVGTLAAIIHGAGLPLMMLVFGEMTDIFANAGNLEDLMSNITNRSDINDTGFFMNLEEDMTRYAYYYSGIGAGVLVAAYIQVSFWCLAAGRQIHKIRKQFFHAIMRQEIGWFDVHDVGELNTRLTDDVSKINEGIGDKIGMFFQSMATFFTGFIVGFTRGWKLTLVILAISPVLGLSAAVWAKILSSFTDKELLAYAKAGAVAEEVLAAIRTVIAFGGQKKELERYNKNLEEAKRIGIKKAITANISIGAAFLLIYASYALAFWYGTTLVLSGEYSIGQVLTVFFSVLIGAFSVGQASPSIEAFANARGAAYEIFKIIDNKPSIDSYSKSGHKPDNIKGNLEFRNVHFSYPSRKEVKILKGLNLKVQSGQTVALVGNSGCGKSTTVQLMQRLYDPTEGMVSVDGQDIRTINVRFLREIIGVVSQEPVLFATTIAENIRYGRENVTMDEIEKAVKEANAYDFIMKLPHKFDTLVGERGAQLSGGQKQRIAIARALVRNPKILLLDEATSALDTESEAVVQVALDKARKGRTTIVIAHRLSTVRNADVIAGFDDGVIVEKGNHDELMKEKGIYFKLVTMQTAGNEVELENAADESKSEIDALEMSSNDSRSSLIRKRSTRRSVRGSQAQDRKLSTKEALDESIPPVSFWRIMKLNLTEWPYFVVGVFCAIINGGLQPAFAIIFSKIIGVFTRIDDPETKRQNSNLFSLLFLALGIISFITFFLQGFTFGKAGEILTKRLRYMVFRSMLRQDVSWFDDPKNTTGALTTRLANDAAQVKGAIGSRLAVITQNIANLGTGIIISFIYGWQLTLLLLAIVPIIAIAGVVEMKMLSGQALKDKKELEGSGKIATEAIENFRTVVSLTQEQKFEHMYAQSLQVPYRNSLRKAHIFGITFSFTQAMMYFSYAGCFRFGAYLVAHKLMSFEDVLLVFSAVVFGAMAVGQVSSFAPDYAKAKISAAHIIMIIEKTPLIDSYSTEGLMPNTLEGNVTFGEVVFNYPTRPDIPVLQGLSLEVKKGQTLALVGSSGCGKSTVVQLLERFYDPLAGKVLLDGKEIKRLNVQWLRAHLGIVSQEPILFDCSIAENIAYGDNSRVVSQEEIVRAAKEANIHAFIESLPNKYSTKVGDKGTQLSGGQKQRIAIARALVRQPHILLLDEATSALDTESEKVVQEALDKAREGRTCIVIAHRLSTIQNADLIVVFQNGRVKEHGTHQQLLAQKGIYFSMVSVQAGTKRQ
Outline: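 Confluent MDR1-MDCKII cells (human Pgp-transfected) given fresh DMEM with 10 μM rhodamine 123, plus vehicle, tariquidar (5 μM) or compound (30 μM). Uptake at 37°C from 1 to 240 min, stopped by ice-cold PBS washes. Fluorescence read at ex 525/em 560-640 nm. Result expressed as % of same-day tariquidar effect, (Cav−Cveh)*100/(Ctar−Cveh). Triplicates on ≥3 occasions.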

[2] = Kinetic solubility of the compound; format: physicochemical
[3] = Cytotoxicity against human BE(2)-C cells after 18 to 20 hrs by MTT assay; format: cell-based
[4] = tested on: Western equine encephalitis virus; assay: Antiviral activity against Western equine encephalomyelitis virus infected in human BE(2)-C cells assessed as inhibition of viral RNA replication after 18 to 20 hrs by luciferase reporter gene assay; format: functional, cell-based
[5] = Half life in Balb-C mouse liver microsomes; format: ADME, Microsome
Outline: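 Compound incubated with Balb-C mouse liver microsomes, and half-life determined for oxidative metabolism. Values are means of ≥2 independent incubations.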

[6] = tested on: Fort Morgan virus; assay: Antiviral activity against Fort Morgan virus infected in human BE(2)-C cells assessed as reduction of viral titer at 25 uM after 24 hrs by plaque reduction assay (reference value: 47.1 +/- 10.5 x 10^6 pfu/ml); format: functional
[7] = Cytotoxicity against human BE(2)-C cells assessed as cell viability at 25 uM after 24 hrs by MTT assay relative to control; format: cell-based; conditions: read-out: Activity
[8] = tested on: Western equine encephalitis virus; assay: Antiviral activity against Western equine encephalomyelitis virus infected in human BE(2)-C cells assessed as reduction of viral titer at 25 uM after 24 hrs by plaque reduction assay (reference value: 25.7 +/- 5.2 x 10^6 pfu/ml); format: functional

Compound | inhibition at 4 h, 30 µM [1] [%] | CC50 ([3]; be(2)-c) [µM] | IC50 [4] [µM] | CC50 ([3]; BE(2)-C cells) [µM] | also measured
O=C(NCCc1ccncc1)C1CCN(C(=O)c2nc3ccccc3n2Cc2ccc(Cl)cc2)CC1 | 6.9 | 74.6 | 4.1 |  | Kinetic_solubility [2]: 63 µM; t1/2 [5]: 43 min; Activity [6]: 16.4 ×10⁶ PFU/ml; viability at 24 h, 25 µM [7]: 69.7%
CC(CNC(=O)C1CCN(C(=O)c2cc3ccccc3n2Cc2ccc(Cl)cc2)CC1)c1ccncc1 (centres undefined) | 25.4 | 98.2 | 1.7 |  | Activity [6]: 13.3 ×10⁶ PFU/ml; viability at 24 h, 25 µM [7]: 74%
CC(NC(=O)C1CCN(C(=O)c2cc3ccccc3n2Cc2ccc(Cl)cc2)CC1)c1ccncc1 (racemic) | 43.1 | 90.1 | 2.4 |  | Kinetic_solubility [2]: 31 µM; Activity [8]: 0.7 ×10⁶ PFU/ml; Activity [6]: 3.7 ×10⁶ PFU/ml; viability at 24 h, 25 µM [7]: 63.2%
O=C(NCCc1cccnc1)C1CCN(C(=O)c2cc3ccccc3n2Cc2ccc(Cl)cc2)CC1 | 30.1 | 39.4 | 5.3 |  | 
COc1ccc(Cn2c(C(=O)N3CCC(C(=O)N(C)Cc4ccccc4)CC3)cc3ccccc32)cc1 |  | 99.2 | 16.5 |  | 
O=C(NCCCc1ccncc1)C1CCN(C(=O)c2cc3ccccc3n2Cc2ccc(Cl)cc2)CC1 | 35.2 | 71.5 | 31.9 |  | Kinetic_solubility [2]: 16 µM
O=C(NCCc1ccncc1)C1CCN(C(=O)c2cc(F)cn2Cc2ccc(Cl)cc2)CC1 |  | 8 | 0.9 |  | Kinetic_solubility [2]: 125 µM
CN(Cc1ccccc1)C(=O)C1CCN(C(=O)c2cc3ccccc3n2Cc2ccc([N+](=O)[O-])cc2)CC1 |  |  | 61.3 | > 100 | 
CN(Cc1ccccc1)C(=O)C1CCN(C(=O)c2cc3ccccc3n2Cc2ccc(C#N)cc2)CC1 |  |  | 95.9 | > 100 | 
CC(C)c1ccc(CCNC(=O)C2CCN(C(=O)c3cc4ccccc4n3Cc3ccc(Cl)cc3)CC2)cc1 |  | 27.2 | 10.8 |  | 
CC(C)(Cc1ccncc1)NC(=O)C1CCN(C(=O)c2cc3ccccc3n2Cc2ccc(Cl)cc2)CC1 |  |  | 19.3 | 43.6 | 
CN(Cc1ccccc1)C(=O)C1CCN(C(=O)c2cc3ccccc3n2Cc2ccncc2)CC1 |  | 80.3 | 24.2 |  | 
O=C(c1cc2ccccc2n1Cc1ccc(Cl)cc1)N1CCC(C(=O)N2CCOCC2)CC1 |  |  | 12.8 | > 100 | 
COCCn1c(C(=O)N2CCC(C(=O)N(C)Cc3ccccc3)CC2)cc2ccccc21 |  |  | > 50 | > 50 | 
CN1CCC(CNC(=O)C2CCN(C(=O)c3cc4ccccc4n3Cc3ccc(Cl)cc3)CC2)CC1 |  |  | > 50 | > 50 | 
Cn1cnc(CNC(=O)C2CCN(C(=O)c3cc4ccccc4n3Cc3ccc(Cl)cc3)CC2)c1 |  |  | > 50 | > 50 | 
CN(Cc1ccccc1)C(=O)C1CCN(C(=O)c2cc3ccccc3n2Cc2ccc(Cl)cc2)CC1 |  | 87 | 16.9 |  | 
CN(Cc1ccccc1)C(=O)C1CCN(C(=O)c2cc3ccccc3n2Cc2ccccc2)CC1 |  | 64.8 | 17 |  | 
CC(=O)n1c(C(=O)N2CCC(C(=O)N(C)Cc3ccccc3)CC2)cc2ccccc21 |  |  | > 50 | > 50 | 
COc1ccc(CCNC(=O)C2CCN(C(=O)c3cc4ccccc4n3Cc3ccc(Cl)cc3)CC2)cc1 |  | 11.3 | 15.5 |  | 
O=C(NCCc1ccncc1)C1CCN(C(=O)c2cc3ccncc3n2Cc2ccc(Cl)cc2)CC1 | 1.2 | 77.1 | 4.4 |  | Kinetic_solubility [2]: 125 µM; t1/2 [5]: 9.1 min; Activity [6]: 69.4 ×10⁶ PFU/ml; viability at 24 h, 25 µM [7]: 66.1%
O=C(NCCc1ccc(F)cc1)C1CCN(C(=O)c2cc3ccccc3n2Cc2ccc(Cl)cc2)CC1 |  | 18.6 | 21.4 |  | 
O=C(NCc1ccncc1)C1CCN(C(=O)c2cc3ccccc3n2Cc2ccc(Cl)cc2)CC1 | 25.9 |  | 6.8 | > 100 | Kinetic_solubility [2]: 31 µM
O=C(NCC1COc2cnccc21)C1CCN(C(=O)c2cc3ccccc3n2Cc2ccc(Cl)cc2)CC1 (centres undefined) | 47 | 75.8 | 3.6 |  | 

Compound | inhibition at 4 h, 30 µM [1] [%] | CC50 ([3]; be(2)-c) [µM] | IC50 [4] [µM] | CC50 ([3]; BE(2)-C cells) [µM] | also measured
O=C(c1cc2ccccc2n1Cc1ccc(Cl)cc1)N1CCC(C(=O)N2CCC[C@H]2CO)CC1 |  | 98.9 | 30.6 |  | 
Cn1c(C(=O)N2CCC(C(=O)NCCc3ccncc3)CC2)cc2ccccc21 |  |  | > 50 | > 50 | 
O=C(NCCc1ccncc1)C1CCN(C(=O)NCCc2ccc(Cl)cc2)CC1 |  |  | 40.9 | > 100 | Kinetic_solubility [2]: 250 µM
Cn1ccc(CNC(=O)C2CCN(C(=O)c3cc4ccccc4n3Cc3ccc(Cl)cc3)CC2)n1 |  |  | 76.9 | > 100 | 
O=C(NCCc1ccncc1)C1CCN(C(=O)c2cc3ccccc3n2Cc2ccccc2)CC1 | 11.7 | 45.6 | 1.6 |  | Kinetic_solubility [2]: 31 µM; t1/2 [5]: 77.9 min; Activity [6]: 6.8 ×10⁶ PFU/ml; viability at 24 h, 25 µM [7]: 79.4%
O=C(NCc1ccccc1)C1CCN(C(=O)c2cc3ccccc3n2Cc2ccc(Cl)cc2)CC1 |  |  | 15.6 |  | 
CN(C)C(=O)C1CCN(C(=O)c2cc3ccccc3n2Cc2ccc(Cl)cc2)CC1 | 23.2 |  | 10.5 | > 100 | Kinetic_solubility [2]: 62 µM
CN(CCc1ccncc1)C(=O)C1CCN(C(=O)c2cc3ccccc3n2Cc2ccc(Cl)cc2)CC1 | 72 | 47.9 | 1.6 |  | 
O=C(NCCc1ccccn1)C1CCN(C(=O)c2cc3ccccc3n2Cc2ccc(Cl)cc2)CC1 | 21.9 | 86.2 | 22.4 |  | 
O=C(c1cc2ccccc2n1Cc1ccc(Cl)cc1)N1CCC(C(=O)N2CCCC2)CC1 |  | 65.6 | 22.2 |  | 
CC(C)Cn1c(C(=O)N2CCC(C(=O)N(C)Cc3ccccc3)CC2)cc2ccccc21 |  | 58.2 | 27.9 |  | 
O=C(NCCn1ccnc1)C1CCN(C(=O)c2cc3ccccc3n2Cc2ccc(Cl)cc2)CC1 | 15.1 | 99.6 | 4.9 |  | Kinetic_solubility [2]: 31 µM; t1/2 [5]: 14.3 min; Activity [6]: 15.8 ×10⁶ PFU/ml; viability at 24 h, 25 µM [7]: 70.3%
O=C(NCc1ccco1)C1CCN(C(=O)c2cc3sccc3n2Cc2ccc(F)cc2)CC1 |  |  | 23.7 |  | 
O=C(NCCc1ccncc1)C1CCN(C(=O)c2cc3ccc(F)cc3n2Cc2ccc(Cl)cc2)CC1 | 30.8 | 43.1 | 0.6 |  | Activity [6]: 1.6 ×10⁶ PFU/ml; viability at 24 h, 25 µM [7]: 69.2%
COc1cccc(CCNC(=O)C2CCN(C(=O)c3cc4ccccc4n3Cc3ccc(Cl)cc3)CC2)c1 |  |  | 11.1 | > 100 | 
O=C(NCCc1ccncc1)C1CCN(C(=O)c2nccn2Cc2ccc(Cl)cc2)CC1 | 0.13 |  | > 50 | > 50 | solubility kinetic ([2]; read-out: Kinetic_solubility): > 500 µM
O=C(NCCc1ccc(Cl)cc1)C1CCN(C(=O)c2cc3ccccc3n2Cc2ccc(Cl)cc2)CC1 |  | 40.4 | 8.1 |  | 
C[C@@H](NC(=O)C1CCN(C(=O)c2cc3ccccc3n2Cc2ccc(Cl)cc2)CC1)c1ccncc1 | 35.9 | 92.3 | 0.6 |  | t1/2 [5]: 23.4 min; Activity [6]: 6.4 ×10⁶ PFU/ml; viability at 24 h, 25 µM [7]: 65.5%
NC(=O)c1ncn([C@@H]2O[C@H](CO)[C@@H](O)[C@H]2O)n1 [RIBAVIRIN] |  |  | 16 |  | Activity [8]: 9.3 ×10⁶ PFU/ml; Activity [6]: 53.5 ×10⁶ PFU/ml; viability at 24 h, 25 µM [7]: 32.6%
CN(Cc1ccccc1)C(=O)C1CCN(C(=O)c2cc3ccccc3n2Cc2ccc(C(F)(F)F)cc2)CC1 |  | 90.3 | 35.1 |  | 
O=C(NCc1cccnc1)C1CCN(C(=O)c2cc3ccccc3n2Cc2ccc(Cl)cc2)CC1 |  |  | 11.4 |  | 
CN1CCN(C(=O)C2CCN(C(=O)c3cc4ccccc4n3Cc3ccc(Cl)cc3)CC2)CC1 |  | 75.6 | 31.4 |  | 
O=C(NCCc1ccncc1)C1CCN(C(=O)c2cc3cc(F)ccc3n2Cc2ccc(Cl)cc2)CC1 | 42.6 | 52.5 | 0.9 |  | Kinetic_solubility [2]: 31 µM
